Data from PubChem BioAssay.
Calls of active or inactive are those of the source. Rule as the data show it, unless noted: active = inhibition above about 30%; inactive = the rest.

How the values were obtained:
[1] = reducers of endogenous Her2 protein level, primary screen, SKBR3 breast tumor cells, AlphaScreen, ATP viability (AID 461;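 active = Her2 level under about 52% in both replicate screens, with viability over 70% of control, limit read from the data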;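 as to Her2 level: lower value means less Her2 protein in the cells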;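 as to viability: percent of carrier control wells set as 100% viability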); details: 18-24 h, measured here: SKBR3 viability, ATP luminescence, at 10 µM
[2] = biological target: Receptor tyrosine-protein kinase erbB-2 (Homo sapiens) (UniProt P04626); assay: as above; details: 18-24 h, at 10 µM, stronger effect = lower value
[3] = SK-BR-3 cell growth inhibitors, pilot screen, 24 h, human (AID 572;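 active = viability at or below 10% of carrier control in both of two separate runs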;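 also: compound exposure lasted between 18 and 24 h rather than exactly 24 h; 100% = carrier-treated control wells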); details: SK-BR-3 viability, CellTiter-Glo luminescence, at 10 µM, stronger effect = lower value
[4] = HUVEC growth inhibition – cell-based, human, primary screen (AID 575;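 active = viability at or below 30% in both replicate assays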;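 also: 100% = median of untreated cell wells with 0.1% DMSO on each plate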); details: HUVEC proliferation, CellTiter-Glo luminescence, 72 h; at 10 µM; stronger effect = lower value
How it was run: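 System – primary HUVEC, no more than 12 passages · Medium – Low-serum (2% FBS) EBM, supplemented · Times – 72 h exposure, 37 °C, 5% CO2, 30 min RT equilibration · Measured by – luminescent ATP assay · Read-out – % viability relative to median vehicle-well signal on each plate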

[5] = growth inhibitors of H69AR lung tumor, primary screen, human, duplicate replicates (AID 580;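 active = viability at or under a set limit in both replicates, limit being median viability minus 3 SD, cut at about 48% in these data, passing the limit was not always enough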;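 also: 100% = mean luminescence of untreated wells and 0% = no signal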); details: H69AR lung tumor cells viability, ATP luminescence, 72 h; at 10 µM; stronger effect = lower value
[6] = reversal of MRP1-mediated doxorubicin resistance, pilot screen, H69AR cells, doxorubicin co-treatment (AID 601;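 active = viability loss from added drug above about 55%, and viability with drug at most 40%, in both replicates, limit read from the data, passing the limit was not always enough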); details: CellTiter-Glo, 72 h, at 10 µM; for differential viability (reversal): stronger effect = higher value
[7] = 384-well plate pilot, post-Golgi transport modulator project, inhibition of yeast transport mutant growth (AID 636; in the data active = inhibition above about 31%); details: absorbance 615 nm, about 18 h, stronger effect = higher value
[8] = growth suppression of yeast trafficking mutant, preliminary HTS, modulators of trafficking downstream of Golgi apparatus project, 1536-format plate, OD 615 nm (AID 637); details: yeast transport mutant growth, absorbance 615 nm, 18 h; stronger effect = higher value
[9] = H69AR cells + 2 uM doxorubicin, measured here: viability with 2 uM doxorubicin, stronger effect = lower value
[10] = H69AR cells, compound alone cytotoxicity

Receptor tyrosine-protein kinase erbB-2 (Homo sapiens), sequence (P04626 whole entry, looked up): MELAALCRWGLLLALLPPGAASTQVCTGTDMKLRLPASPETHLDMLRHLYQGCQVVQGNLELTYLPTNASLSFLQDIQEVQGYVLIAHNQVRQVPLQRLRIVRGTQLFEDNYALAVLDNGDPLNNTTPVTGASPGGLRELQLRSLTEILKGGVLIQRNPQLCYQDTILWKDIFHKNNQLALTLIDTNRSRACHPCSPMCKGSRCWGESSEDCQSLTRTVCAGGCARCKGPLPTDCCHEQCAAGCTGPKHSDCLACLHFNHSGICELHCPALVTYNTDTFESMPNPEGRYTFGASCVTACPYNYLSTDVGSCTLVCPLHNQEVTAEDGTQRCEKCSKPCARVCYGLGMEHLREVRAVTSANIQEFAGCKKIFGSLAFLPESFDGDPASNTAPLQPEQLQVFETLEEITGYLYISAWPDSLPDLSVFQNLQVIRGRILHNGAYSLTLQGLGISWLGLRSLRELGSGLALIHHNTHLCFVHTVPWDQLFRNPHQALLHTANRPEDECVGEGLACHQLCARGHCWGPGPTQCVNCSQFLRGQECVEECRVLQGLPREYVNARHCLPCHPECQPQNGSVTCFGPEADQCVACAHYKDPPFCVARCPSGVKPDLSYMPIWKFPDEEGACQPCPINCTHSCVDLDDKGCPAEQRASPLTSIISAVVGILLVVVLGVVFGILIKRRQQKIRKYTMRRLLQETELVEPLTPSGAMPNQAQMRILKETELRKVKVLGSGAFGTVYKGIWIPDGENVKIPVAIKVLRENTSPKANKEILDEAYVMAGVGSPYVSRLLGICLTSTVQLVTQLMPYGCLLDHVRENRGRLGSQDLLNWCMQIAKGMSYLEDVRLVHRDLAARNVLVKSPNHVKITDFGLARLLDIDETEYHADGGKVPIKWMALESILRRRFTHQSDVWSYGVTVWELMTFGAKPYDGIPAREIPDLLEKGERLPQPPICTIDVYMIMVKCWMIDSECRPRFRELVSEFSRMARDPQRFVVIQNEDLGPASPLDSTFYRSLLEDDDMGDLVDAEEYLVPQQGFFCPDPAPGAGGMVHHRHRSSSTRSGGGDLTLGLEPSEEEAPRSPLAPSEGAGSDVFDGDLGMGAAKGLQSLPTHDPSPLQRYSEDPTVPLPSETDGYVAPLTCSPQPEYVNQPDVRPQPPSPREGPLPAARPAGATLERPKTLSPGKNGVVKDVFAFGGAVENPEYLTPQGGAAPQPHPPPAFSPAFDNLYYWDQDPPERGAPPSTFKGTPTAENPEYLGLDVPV

Compound | viability [1] [%] | Her2 level [2] | viability [3] | viability [4] | viability [5] | differential viability (reversal) ([6]; H69AR cells + 2 uM doxorubicin) | viability [6, 9] [%] | viability [6, 10] [%] | inhibition [7] | inhibition [8]
CCOC(=O)c1c(NC(=O)CSc2nnc(-c3ccc(OC)cc3)o2)sc2c1CCC2 | 88 | 100% (inactive) | 88% (inactive) | 76.1% (inactive) | 82.1% (inactive) | -8.29% (inactive) | 90.4 | 82.1 | -0.26% (inactive) | -1.77% (inactive)
Cc1ccsc1C1C2=C(CCCC2=O)Nc2ncnn21 (stereo not given) | 86 | 100% (inactive) | 86% (inactive) | 98% (inactive) | 92.6% (inactive) | -7.12% (inactive) | 99.7 | 92.6 | -1.32% (inactive) | -1.31% (inactive)
CCc1cccc(NC(=O)C2CCCN(S(=O)(=O)c3c(C)[nH]c(=O)[nH]c3=O)C2)c1 (stereo not given) | 89.5 | 82% (inactive) | 89.5% (inactive) | 97% (inactive) | 95% (inactive) | 6.79% (inactive) | 88.2 | 95 | -2.89% (inactive) | -3.83% (inactive)
CCCCC(=O)NCCc1ccc(S(N)(=O)=O)cc1 | 104 | 104% (inactive) | 104% (inactive) | 95.4% (inactive) | 97.1% (inactive) | 9.4% (inactive) | 87.7 | 97.1 | -2.16% (inactive) | 2.62% (inactive)
Cc1ccc(S(=O)(=O)N2CCC(C(=O)N[C@@H](Cc3ccccc3)C(=O)O)CC2)cc1 | 104 | 174% (inactive) | 104% (inactive) | 108% (inactive) | 86.9% (inactive) | 9.85% (inactive) | 77.1 | 86.9 | -4.27% (inactive) | -6.13% (inactive)
COc1ccc2nc(NC(=O)c3ccoc3C)sc2c1 | 99 | 87.5% (inactive) | 99% (inactive) | 23.9% (active) | 26.1% (active) | -13.7% (inactive) | 39.8 | 26.1 | -3.82% (inactive) | 6.33% (inactive)
CCOc1ccc(CN2CCN(c3cc(C)nc4c5c(C)cc(C)nc5nn34)CC2)cc1 | 80 | 83.5% (inactive) | 80% (inactive) | 94.2% (inactive) | 88.8% (inactive) | -3.18% (inactive) | 92 | 88.8 | -2.5% (inactive) | -4.36% (inactive)
Cc1ccc(OCC(O)Cn2c(=N)n(CCN3CCCCC3)c3ccccc32)cc1 (stereo not given) | 79 | 63% (inactive) | 79% (inactive) | 2.43% (active) | 18.6% (active) | -3.16% (inactive) | 21.7 | 18.6 | -4% (inactive) | -0.33% (inactive)
CCCCC(CC)CNC(=O)C1CCCN(S(=O)(=O)c2cnc[nH]2)C1 (stereo not given) | 91.5 | 95.5% (inactive) | 91.5% (inactive) | 105% (inactive) | 92.2% (inactive) | -1.91% (inactive) | 94.1 | 92.2 | -2.67% (inactive) | 2.79% (inactive)
O=C(OCc1ccccc1F)c1ccc2c(c1)OCCO2 | 122 | 86% (inactive) | 122% (inactive) | 103% (inactive) | 92% (inactive) | 9.29% (inactive) | 82.7 | 92 | -5.47% (inactive) | -5.08% (inactive)
CCn1nc(CC(=O)Nc2nnc(CC(=O)N3CCCCC3)s2)c2ccccc2c1=O | 96 | 102% (inactive) | 96% (inactive) | 84.4% (inactive) | 97.5% (inactive) | 4.77% (inactive) | 92.7 | 97.5 | -0.52% (inactive) | -4.83% (inactive)
CCCCCCOC(=O)C(C#N)c1nc2ccccc2nc1N1CCCCC1 (stereo not given) | 94 | 88% (inactive) | 94% (inactive) | 63.8% (inactive) | 89.1% (inactive) | -11.9% (inactive) | 101 | 89.1 | -2.47% (inactive) | -2.33% (inactive)
COc1cc2c(cc1OC)C(c1cccnc1)CC(=O)N2 (stereo not given) | 106 | 95% (inactive) | 106% (inactive) | 82.2% (inactive) | 97.4% (inactive) | 8.69% (inactive) | 88.7 | 97.4 | -1.73% (inactive) | -0.98% (inactive)
COC(=O)c1cc(OC)c(OC)cc1NC(=O)CCC1CCCC1 | 103 | 95% (inactive) | 103% (inactive) | 88.8% (inactive) | 102% (inactive) | -3.46% (inactive) | 106 | 102 | 0.39% (inactive) | 9.05% (inactive)
COc1ccc(C(N)=O)cc1N | 77.5 | 116% (inactive) | 77.5% (inactive) | 105% (inactive) | 94.6% (inactive) | -1.72% (inactive) | 96.3 | 94.6 | 4.81% (inactive) | 18% (inactive)
Cc1nc2ccccn2c1P(=O)(N1CCCCC1)N1CCCCC1 | 92.5 | 112% (inactive) | 92.5% (inactive) | 117% (inactive) | 91% (inactive) | 1.72% (inactive) | 89.3 | 91 | -2.93% (inactive) | 0% (inactive)
Nc1scc(-c2ccncc2)c1Cl | 90.5 | 77.5% (inactive) | 90.5% (inactive) | 83.5% (inactive) | 96.2% (inactive) | 8.54% (inactive) | 87.7 | 96.2 | -5.07% (inactive) | -3.49% (inactive)
COC(=O)c1c(N)n(-c2cc(OC)cc(OC)c2)c2nc3ccccc3nc12 | 85.5 | 93% (inactive) | 85.5% (inactive) | 61.7% (inactive) | 101% (inactive) | 10.6% (inactive) | 90.5 | 101 | -6.35% (inactive) | 3.83% (inactive)
COc1ccc(C(=O)Nc2cccc(-c3nc4ncccc4o3)c2C)cc1OC | 99 | 122% (inactive) | 99% (inactive) | 81.8% (inactive) | 92.8% (inactive) | 1.52% (inactive) | 91.2 | 92.8 | 3.42% (inactive) | -3.97% (inactive)
Cn1c(SCC(N)=O)nnc1C1CCN(C(=O)NCc2ccccc2)CC1 | 88 | 103% (inactive) | 88% (inactive) | 93.6% (inactive) | 88.3% (inactive) | 0.425% (inactive) | 87.8 | 88.3 | -3.55% (inactive) | -9.5% (inactive)
C=CCn1c(SCC(=O)NC2CCCCC2)nnc1-c1sc(N)nc1C | 99.5 | 102% (inactive) | 99.5% (inactive) | 110% (inactive) | 95.8% (inactive) | 0.86% (inactive) | 94.9 | 95.8 | -2.8% (inactive) | -1.45% (inactive)
O=C(NCC(c1cccnc1)N1CCN(c2ccc(F)cc2)CC1)c1ccc(F)cc1 (stereo not given) | 90 | 86.5% (inactive) | 90% (inactive) | 103% (inactive) | 92.7% (inactive) | 1.7% (inactive) | 91 | 92.7 | -3.11% (inactive) | 8.25% (inactive)
COC(=O)c1cccc(NC(=O)CSc2nnc(COc3ccc(C#N)cc3)n2-c2ccccc2)c1 | 92 | 112% (inactive) | 92% (inactive) | 105% (inactive) | 87.8% (inactive) | -1.66% (inactive) | 89.4 | 87.8 | 3.38% (inactive) | -3.02% (inactive)
Cc1ccc(-n2nnnc2SCC(=O)c2cc(C)n(CC3CCCO3)c2C)cc1 (stereo not given) | 83.5 | 106% (inactive) | 83.5% (inactive) | 70.8% (inactive) | 86% (inactive) | -9.62% (inactive) | 95.7 | 86 | -5.07% (inactive) | 0.48% (inactive)
Cn1cc(CN2CCc3ccccc3C2)c2ccccc21 | 80.5 | 82% (inactive) | 80.5% (inactive) | 90.4% (inactive) | 75.6% (inactive) | -8.43% (inactive) | 84.1 | 75.6 | -5.58% (inactive) | 3.93% (inactive)
CCc1nnc2c3cnn(-c4ccccc4)c3ncn12 | 93.5 | 95% (inactive) | 93.5% (inactive) | 102% (inactive) | 110% (inactive) | 15.1% (inactive) | 94.6 | 110 | -3.92% (inactive) | 2.38% (inactive)
O=C(CC1CCS(=O)(=O)C1)Nc1ccc[nH]c1=O (stereo not given) | 102 | 82.5% (inactive) | 102% (inactive) | 88.1% (inactive) | 106% (inactive) | 14.1% (inactive) | 92.3 | 106 | -4.74% (inactive) | -8% (inactive)
CCN1CCCC1CNC(=O)CS(=O)(=O)Cc1nc(-c2ccccc2C)oc1C (stereo not given) | 97 | 92.5% (inactive) | 97% (inactive) | 83% (inactive) | 88.1% (inactive) | 0.015% (inactive) | 88.1 | 88.1 | -3.6% (inactive) | 1.64% (inactive)
